Published values pooled from the literature.
Lines come from different studies, so protocols differ. In brackets after ≈: the same amount, converted by molar mass.

Cc1ccc2nc(-c3ccc(Cl)cc3)[nH]c2c1 — IC50 (human Rhabdomyosarcoma cell; cell growth or viability, MTT; 48 h): 48.3 µM
CCCc1nc(N(C)C)c2c(c1O)C(=O)C1=C(O)[C@]3(O)C(=O)C(C(N)=O)=C(O)[C@@H](N(C)C)[C@@H]3C[C@@H]1C2.Cl.Cl — MIC (Enterobacter cloacae; microbial growth, broth dilution; ATCC13047): > 32 µg/mL
CC(C)Oc1c(NC(=O)c2ccc(NC(=O)[C@H](CC(N)=O)NC(=O)c3ccc(NC(=O)c4ccc(C#N)cn4)cc3)cc2)ccc(C(=O)Nc2ccc(C(=O)O)cc2)c1O — MIC (Serratia marcescens; microbial growth; DSM30121): > 64 µg/mL
C/C=C(\C)c1cc(OC(=O)c2c(O)c(C)c(O)c(Cl)c2/C(C)=C/C)c(C)c(O)c1C(=O)O — MIC (Enterococcus gallinarum; microbial growth, broth dilution; GALLINARUM): 64 µg/mL (≈ 139 µM)
CCOc1ccc(-c2nc3ccccc3[nH]2)cc1 — IC50 (human Rhabdomyosarcoma cell; cell growth or viability, MTT; 48 h): 25.1 µM
CN(C)c1ccc(O)c2c1C[C@H]1C[C@H]3[C@H](N(C)C)C(O)=C(C(N)=O)C(=O)[C@@]3(O)C(O)=C1C2=O — MIC (Enterobacter cloacae; microbial growth, broth dilution; ATCC13047): 2 µg/mL (≈ 4.37 µM)
CC1(C)S[C@@H]2[C@H](NC(=O)[C@H](N)c3ccccc3)C(=O)N2[C@H]1C(=O)O — MIC (Enterococcus gallinarum; microbial growth, broth dilution; GALLINARUM): 8 µg/mL (≈ 22.9 µM)
C[C@@H](Oc1cc(-c2cnn(C3CCNCC3)c2)cnc1N)c1c(Cl)ccc(F)c1Cl — inhibition (NCI-H3122; cell growth or viability, MTT; 1 µg/mL, 72 h): 77.5%
O=[N+]([O-])c1cccc(-c2nc3ccccc3[nH]2)c1 — IC50 (human Rhabdomyosarcoma cell; cell growth or viability, MTT; 48 h): 50.3 µM
CC(C)CCNc1nc(Cl)c2c(c1O)C(=O)C1=C(O)[C@]3(O)C(=O)C(C(N)=O)=C(O)[C@@H](N(C)C)[C@@H]3C[C@@H]1C2.Cl.Cl.Cl — MIC (Enterobacter cloacae; microbial growth, broth dilution; ATCC13047): > 32 µg/mL
Cc1cc(Nc2ncc(Cl)c(Nc3ccccc3S(=O)(=O)C(C)C)n2)c(OC(C)C)cc1C1CCNCC1 — inhibition (NCI-H3122; cell growth or viability, MTT; 2 µg/mL, 72 h): 90.7%
